The values below come from ChEMBL document CHEMBL1770099, “Aromatic ring functionalization of benzolactam derivatives: new potent dopamine D3 receptor ligands” (Bioorg Med Chem Lett, 2011).

Molecules are shown by their SMILES.

Experiment [1] addresses T1, D(2) dopamine receptor (Homo sapiens, UniProt P14416). Kind of experiment: Displacement of [3H]Spiperone from human dopamine D2 short receptor expressed in CHO cells. Format: cell-based. In a few lines:
(§1)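 Competition for [3H]spiperone binding to cloned human receptor (D2long, D2short or D4.4) stably expressed in CHO cells; Ki values are means of two to four individual competition experiments, each run in triplicate.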
On the technique in general: Displacement assays read how much labelled ligand stays bound in the presence of the test substance.

Experiment [2] has as its target T1, D(2) dopamine receptor. Kind of experiment: Displacement of [3H]Spiperone from human dopamine D2 long receptor expressed in CHO cells. The format is cell-based. In a few lines:
as §1

Experiment [3] deals with 5-hydroxytryptamine receptor 2A (Sus scrofa, UniProt P50129). Kind of experiment: Displacement of [3H]Ketanserin from pig 5-HT2 receptor.
Sequence of 5-hydroxytryptamine receptor 2A (P50129 whole entry): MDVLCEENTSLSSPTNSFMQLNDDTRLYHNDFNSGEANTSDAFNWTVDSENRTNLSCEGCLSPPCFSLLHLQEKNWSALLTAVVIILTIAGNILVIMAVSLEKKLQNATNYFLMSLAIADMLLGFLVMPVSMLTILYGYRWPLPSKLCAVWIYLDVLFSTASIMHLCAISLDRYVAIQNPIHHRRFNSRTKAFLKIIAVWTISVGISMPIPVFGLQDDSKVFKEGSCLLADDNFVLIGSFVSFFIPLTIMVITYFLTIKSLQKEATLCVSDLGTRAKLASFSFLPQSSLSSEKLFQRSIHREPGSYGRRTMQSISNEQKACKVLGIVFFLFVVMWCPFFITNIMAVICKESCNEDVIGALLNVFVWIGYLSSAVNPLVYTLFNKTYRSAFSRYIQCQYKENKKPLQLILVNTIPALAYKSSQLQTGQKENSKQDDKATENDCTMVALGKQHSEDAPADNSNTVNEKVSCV
In experiment [4] the target is D(1A) dopamine receptor (Sus scrofa, UniProt P50130). Kind of experiment: Displacement of [3H]SCH-23390 from dopamine D1 receptor in pig striatal membranes. Format: cell membranes, Striatum, Membrane. In a few lines: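 Competition binding with D1-selective radioligand [3H]SCH23390 on porcine striatal membranes; Ki values are means of two to four individual competition experiments, each run in triplicate.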
Sequence of D(1A) dopamine receptor (P50130 whole entry): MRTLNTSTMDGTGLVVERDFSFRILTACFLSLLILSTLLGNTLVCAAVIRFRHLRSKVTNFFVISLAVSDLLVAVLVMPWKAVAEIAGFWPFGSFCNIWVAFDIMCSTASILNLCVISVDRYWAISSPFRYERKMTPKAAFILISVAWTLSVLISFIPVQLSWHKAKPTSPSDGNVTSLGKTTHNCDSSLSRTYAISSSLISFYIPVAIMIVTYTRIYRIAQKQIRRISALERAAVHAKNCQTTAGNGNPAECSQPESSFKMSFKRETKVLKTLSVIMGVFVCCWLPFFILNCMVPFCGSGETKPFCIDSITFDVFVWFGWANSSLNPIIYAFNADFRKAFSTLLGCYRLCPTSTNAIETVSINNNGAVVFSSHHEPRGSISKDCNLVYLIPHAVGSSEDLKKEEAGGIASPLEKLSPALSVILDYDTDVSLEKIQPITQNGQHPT

A short description of experiment [5]: Displacement of [3H]WAY-100635 from pig 5-HT1A receptor. Set-up: species or system Sus scrofa.
The target of experiment [6] is T2, D(3) dopamine receptor (Homo sapiens, UniProt P35462). Kind of experiment: Displacement of [3H]Spiperone from human dopamine D3 receptor expressed in CHO cells. The format is cell-based.
T2 sequence (P35462 whole entry): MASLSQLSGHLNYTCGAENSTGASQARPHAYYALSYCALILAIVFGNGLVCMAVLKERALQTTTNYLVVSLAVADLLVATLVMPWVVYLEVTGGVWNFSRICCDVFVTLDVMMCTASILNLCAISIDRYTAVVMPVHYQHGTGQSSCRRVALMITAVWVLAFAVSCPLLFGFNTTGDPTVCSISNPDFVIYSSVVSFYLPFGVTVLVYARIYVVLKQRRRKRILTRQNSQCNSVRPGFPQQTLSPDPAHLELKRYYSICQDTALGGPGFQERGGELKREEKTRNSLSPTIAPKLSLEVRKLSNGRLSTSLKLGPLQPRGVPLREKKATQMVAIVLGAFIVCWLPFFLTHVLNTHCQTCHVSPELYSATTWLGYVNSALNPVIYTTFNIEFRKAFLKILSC
The nature of experiment [7]: Displacement of [3H]Prazosin from pig adrenergic alpha1 receptor. Set-up: species or system Sus scrofa.
The target of experiment [8] is T3, D(4) dopamine receptor (Homo sapiens, UniProt P21917).
T3 sequence (P21917 whole entry): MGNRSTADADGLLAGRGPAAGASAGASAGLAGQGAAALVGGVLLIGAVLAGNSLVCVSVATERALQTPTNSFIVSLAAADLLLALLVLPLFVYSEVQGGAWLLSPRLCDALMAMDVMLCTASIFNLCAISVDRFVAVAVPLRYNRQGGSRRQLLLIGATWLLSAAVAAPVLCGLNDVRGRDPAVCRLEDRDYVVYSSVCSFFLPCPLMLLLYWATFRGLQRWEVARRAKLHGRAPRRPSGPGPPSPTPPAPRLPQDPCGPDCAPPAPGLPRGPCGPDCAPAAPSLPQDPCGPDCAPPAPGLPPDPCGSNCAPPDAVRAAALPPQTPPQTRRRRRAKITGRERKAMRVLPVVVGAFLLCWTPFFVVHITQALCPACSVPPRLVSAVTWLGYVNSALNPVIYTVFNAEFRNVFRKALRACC
Kind of experiment: Displacement of [3H]Spiperone from human dopamine D4.4 receptor expressed in CHO cells. The format is cell-based. In short, it runs like this:
as §1

Experiment [9] has as its target T2, D(3) dopamine receptor. Kind of experiment: Binding affinity to dopamine D3 receptor.
Experiment [10] in a line: Selectivity ratio of Ki for dopamine D2 long receptor to Ki for dopamine D3 receptor.
Experiment [11] has as its target T2, D(3) dopamine receptor. Kind of experiment: Agonist activity at human dopamine D3 receptor expressed in dhfr-deficient CHO cells assessed as [3H]thymidine incorporation. Format: functional, cell-based. For orientation: Dividing cells build labelled thymidine or BrdU into new DNA.

T1 sequence (P14416 whole entry): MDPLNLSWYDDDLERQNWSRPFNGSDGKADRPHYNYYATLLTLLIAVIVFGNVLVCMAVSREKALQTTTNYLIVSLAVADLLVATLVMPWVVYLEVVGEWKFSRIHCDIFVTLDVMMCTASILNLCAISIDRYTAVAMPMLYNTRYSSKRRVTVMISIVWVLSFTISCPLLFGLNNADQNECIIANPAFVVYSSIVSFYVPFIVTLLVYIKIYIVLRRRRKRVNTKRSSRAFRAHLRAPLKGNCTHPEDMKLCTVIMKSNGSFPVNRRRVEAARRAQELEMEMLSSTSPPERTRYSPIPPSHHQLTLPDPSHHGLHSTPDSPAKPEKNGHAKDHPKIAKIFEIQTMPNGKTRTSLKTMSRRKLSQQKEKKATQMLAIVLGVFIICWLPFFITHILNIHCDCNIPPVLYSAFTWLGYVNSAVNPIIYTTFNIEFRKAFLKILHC

For the molecule `COc1ccccc1N1CCN(CCCCN2CCCc3cc(-c4cccs4)ccc3C2=O)CC1`, the Ki in [1] is 2.1 nM; in [2], 5.1 nM; in [3] it was 530 nM; in experiment [4], 920 nM; in experiment [5], 68 nM; in [6], 0.29 nM. Further, the Ki amounted to 9.7 nM in experiment [7] and 2.9 nM in [8].

In [9], `Cc1nc(-c2ccc(C(=O)N[C@H]3CC[C@H](CCN4CCc5ccc(S(C)(=O)=O)cc5CC4)CC3)cc2)no1` showed a Ki of 4 nM. Further, in experiment [10], the Ratio Ki worked out at 100.

`COc1ccccc1N1CCN(CCCCN2CCc3cc(-c4ccco4)ccc3C2=O)CC1`: the inhibitory constant (Ki) amounted to 4.8 nM in [1]; 16 nM in experiment [2]; 330 nM in experiment [3]; 580 nM in experiment [4]; 19 nM in experiment [5]; 0.21 nM in experiment [6]. Also, the Ki in [7] was determined as 1.6 nM; in [8], 3.3 nM. Moreover, the EC50 in [11] worked out at 2.3 nM.

Take `COc1ccccc1N1CCN(CCCCN2CCCc3ccccc3C2=O)CC1`: the Ki amounted to 1.5 nM in [1]; 3.9 nM in experiment [2]; 1100 nM in experiment [3]; 2900 nM in experiment [4]; 1.7 nM in experiment [5]; 0.27 nM in experiment [6]. In addition, the Ki in experiment [7] was 5.7 nM; in experiment [8], 1.3 nM. For the same molecule, the EC50 in experiment [11] was found to be 0.33 nM.

In the case of `COc1ccccc1N1CCN(CCCCN2CCc3cc(-c4cccs4)ccc3C2=O)CC1`, the Ki amounted to 6.9 nM in experiment [1]; 11 nM in experiment [2]; 190 nM in [3]; 480 nM in [4]; 6.2 nM in experiment [5]; 0.12 nM in experiment [6]. The Ki in experiment [7] is 3.7 nM; in [8] it was 2.3 nM. In addition, in experiment [11], the EC50 was 2.8 nM.

For `C#Cc1ccc2c(c1)CCN(CCCCN1CCN(c3ccccc3OC)CC1)C2=O`, the Ki in experiment [1] was 8.8 nM; in experiment [2] it was 24 nM; in [3], 920 nM; in [4], 1900 nM; in experiment [5] it was 14 nM; in [6] it was 0.5 nM. The inhibitory constant (Ki) stood at 2.4 nM in experiment [7] and 4.1 nM in experiment [8].

As to `COc1ccccc1N1CCN(CCCCN2CCc3cc(C#N)ccc3C2=O)CC1`, the Ki in [1] is 22 nM; in [2] it was 38 nM; in experiment [3], 430 nM; in [4], 3200 nM; in experiment [5], 3.8 nM; in experiment [6], 1.3 nM. In addition, the Ki in experiment [7] is 3.8 nM; in experiment [8], 6.1 nM.

As to `COc1ccccc1N1CCN(CCCCN2CCc3cc(-c4ccncc4)ccc3C2=O)CC1`, the Ki in [3] came to 160 nM; in [4], 380 nM; in experiment [5], 13 nM; in experiment [6], 0.12 nM; in experiment [7] it was 2.2 nM; in experiment [8], 3.4 nM.

Turning to `CC(=O)Nc1ccc(CCN2C[C@@H]3COc4ccc(C#N)cc4[C@H]3C2)cc1`, in experiment [9], the Ki is 2 nM. In addition, the Ratio Ki in [10] amounted to 37.

As for `COc1ccccc1N1CCN(CCCCN2CCc3cc(F)ccc3C2=O)CC1`, the inhibition constant Ki in experiment [1] was 9.2 nM; in experiment [2] it was 26 nM; in experiment [3] it was 840 nM; in [4] it was 2300 nM; in experiment [5], 1.7 nM; in experiment [6] it was 1.6 nM. Besides, the Ki in experiment [7] is 3.1 nM; in [8] it was 2.8 nM.

Regarding `COc1ccccc1N1CCN(CCCCN2CCc3c(cccc3-c3ccccc3)C2=O)CC1`, the Ki was found to be 63 nM in experiment [1]; 52 nM in [2]; 230 nM in experiment [3]; 220 nM in [4]; 47 nM in experiment [5]; 12 nM in experiment [6]. The Ki was 1.3 nM in experiment [7] and 9.8 nM in experiment [8].

Consider `COc1ccccc1N1CCN(CCCCNC(=O)c2ccc(-c3ccc(C(C)=O)cc3)cc2)CC1`, for which the Ratio Ki in experiment [10] worked out at 130.

For `COc1ccccc1N1CCN(CCCCN2CCc3ccccc3C2=O)CC1`, the inhibition constant (Ki) in experiment [1] was found to be 7 nM; in experiment [2], 21 nM; in experiment [3], 990 nM; in experiment [4], 2500 nM; in experiment [5], 2.4 nM; in experiment [7] it was 2.3 nM. In experiment [8], this molecule displayed a Ki of 1.9 nM.

On to `COc1ccccc1N1CCN(CCCCN2CCc3cc(-c4ccccc4)ccc3C2=O)CC1`, for which the Ki in experiment [1] came to 15 nM; in experiment [2] it was 38 nM; in experiment [3], 330 nM; in experiment [4] it was 640 nM; in experiment [5], 38 nM; in [6] it was 0.25 nM. Further, the inhibition constant (Ki) in [7] stood at 5.4 nM; in experiment [8] it was 3.4 nM. Also, the EC50 in experiment [11] amounted to 3.3 nM.

Consider `COc1ccc2c(c1)CCCN(CCCCN1CCN(c3ccccc3OC)CC1)C2=O`, for which the Ki worked out at 0.93 nM in experiment [1]; 3.2 nM in experiment [2]; 810 nM in experiment [3]; 2100 nM in experiment [4]; 2.5 nM in [5]; 0.27 nM in experiment [6]. Further, the Ki in [7] was found to be 3.7 nM; in experiment [8] it was 3 nM.

Usually Ki stands for the equilibrium dissociation constant of an inhibitor or competing ligand from its target. Higher therefore signals weaker binding. What is called EC50 is the concentration that produces a half-maximal response.
